The source of these data is ChEMBL document CHEMBL1126689, “Novel heterocyclic analogues of the new potent class of calcium entry blockers: 1-[[4-(aminoalkoxy)phenyl]sulfonyl]indolizines” (J Med Chem, 1993).

The species entered for test [1] is Rattus norvegicus. Put plainly: Inhibition of [Ca2+] induced contraction of K+ depolarized rat aorta by 50%. Type of test: functional. The essentials:
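Spirally cut thoracic aorta strips from male Wistar rats were held in modified Krebs solution at 37 °C, gassed with 95% O2/5% CO2. Ca2+-induced contraction was measured after K+ depolarization. The value is the molar concentration blocking contraction by 50%, given as mean ± SE of 3–6 determinations.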

Test [2] in a line: Inhibitory concentration of [3H]- nitrendipine binding against guinea pig cerebral cortex membrane. The class given is functional, tissue-based, Cavia porcellus. The essentials: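 Guinea pig cerebral cortex membranes (washed pellets, stored in liquid nitrogen), 200 μg protein, incubated under sodium light for 90 min at 25 °C in 50 mmol Tris-HCl pH 7.4 with 0.5 nmol [3H]nitrendipine and various compound concentrations (DMSO). Filtration and scintillation counting; 1 μM nifedipine defined specific binding.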

The species entered for test [3] is Cavia porcellus. Put plainly: Inhibition of [3H]nitrendipine binding to L-type calcium channel of guinea pig cerebral cortex membrane at 10e-5 M. Type of test: functional, tissue-based.
The species named for test [4] is Cavia porcellus. In words: Stimulatory concentration of [3H]nitrendipine binding to L-type calcium channel of guinea pig cerebral cortex membrane at 10e-6 M. Type of test: functional, tissue-based.
The species named for test [5] is Cavia porcellus. Put plainly: Molar concentration needed to […] by 50% of maximal stimulation. Type of test: functional.

Consider `CC(C)c1cc2ccccn2c1S(=O)(=O)c1ccc(OCCCNC(C)(C)C)cc1`, for which the IC50 in test [1] is 32.9 nM; in test [2], 12 nM.

Turning to `COc1ccc(CN(C)CCCOc2ccc(S(=O)(=O)c3c(C(C)C)n(C)c4ccccc34)cc2)cc1OC`, the figures for the IC50 in test [1] and in test [2] were 3.7 nM and 1 nM, respectively.

As to `CC(C)c1occc1S(=O)(=O)c1ccc(OCCCNC(C)(C)C)cc1`, the IC50 in test [1] is 235 nM; in test [2], 244 nM.

Turning to `CC(C)c1c(S(=O)(=O)c2ccc(OCCCNC(C)(C)C)cc2)c2ccccc2n1C`, the IC50 in test [1] amounted to 99.3 nM; in test [2], 116 nM.

With `CC(C)c1nc2ccccc2cc1S(=O)(=O)c1ccc(OCCCNC(C)(C)C)cc1`, the IC50 in test [1] was found to be 370 nM; in test [2] it was 181 nM.

On to `CCCCN(CCCC)CCCOc1ccc(S(=O)(=O)c2c(C(C)C)cc3ccccn23)cc1`, for which the values for the IC50 in test [1] and in test [2] were 13.3 nM and 0.99 nM, respectively.

In the case of `CCCCN(CCCC)CCCOc1ccc(S(=O)(=O)c2c(C(C)C)n(C)c3ccccc23)cc1`, the IC50 in test [1] was determined as 24.1 nM; in test [2] it was 11 nM.

In the case of `CCCCN(CCCC)CCCOc1ccc(S(=O)(=O)c2c(C(C)C)[nH]c3ccccc23)cc1`, the values for the IC50 in test [1] and in test [2] were 55.1 nM and 110 nM, respectively.

Molecule `COc1ccc(CCN(C)CCCC(C#N)(c2ccc(OC)c(OC)c2)C(C)C)cc1OC` (stereo unspecified) registered an IC50 in test [2] of 38 nM.

Turning to `CCCCc1oc2ccccc2c1S(=O)(=O)c1ccc(OCCCN(C)CCc2ccc(OC)c(OC)c2)cc1`, the IC50 amounted to 227 nM in test [1] and 7.9 nM in test [2].

Turning to `COc1ccc(CCN(C)CCCOc2ccc(S(=O)(=O)c3cc4ccccc4nc3C(C)C)cc2)cc1OC`, the IC50 in test [1] was determined as 84.2 nM; in test [2] it was 13.1 nM.

As to `COc1ccc(CCN(C)CCCOc2ccc(S(=O)(=O)c3c(C(C)C)oc4ccccc34)cc2)cc1OC`, the IC50 in test [1] was determined as 20.2 nM; in test [2], 0.65 nM.

For the molecule `COc1ccc(CCN(C)CCCOc2ccc(S(=O)(=O)c3[nH]c4ccccc4c3C(C)C)cc2)cc1OC`, the IC50 in test [1] is 37.5 nM; in test [2], 2.2 nM.

In turn, `CCCCN(CCCC)CCCOc1ccc(S(=O)(=O)c2c[nH]nc2C(C)C)cc1` yielded an IC50 in test [1] of 5060 nM. Moreover, the inhibition in test [3] came out at 6%.

On to `COc1ccc(CCN(C)CCCOc2ccc(S(=O)(=O)c3c(C(C)C)nn4ccccc34)cc2)cc1OC`, for which the values for the IC50 in test [1] and in test [2] were 18.8 nM and 2.6 nM, respectively.

Turning to `COc1ccc(CCN(C)CCCOc2ccc(S(=O)(=O)c3c(C(C)C)cc4ccccn34)cc2)cc1OC`, the results for the IC50 in test [1] and in test [2] were 5.9 nM and 0.22 nM, respectively.

As for `COc1cc(CCN(C)CCCOc2ccc(S(=O)(=O)c3c(C(C)C)c4ccccc4n3C)cc2)cc(OC)c1OC`, the IC50 in test [1] is 1.9 nM; in test [2], 0.28 nM.

For `COc1ccc(CCN(C)CCCOc2ccc(S(=O)(=O)c3ccoc3C(C)C)cc2)cc1OC`, the IC50 in test [1] is 84.2 nM.

For `CCCc1oc2ccccc2c1S(=O)(=O)c1ccc(OCCCN(C)CCc2ccc(OC)c(OC)c2)cc1`, the IC50 was 50.8 nM in test [1] and 5.2 nM in test [2].

Take `CCCCN(CCCC)CCCOc1ccc(S(=O)(=O)c2cc3ccccc3nc2C(C)C)cc1`: the IC50 in test [1] was 198 nM; in test [2], 94 nM.

Consider `COc1ccc(CCN(C)CCCOc2ccc(S(=O)(=O)c3c[nH]nc3C(C)C)cc2)cc1OC`, for which, in test [1], the midpoint of inhibition, the IC50, lay at 1720 nM. The Stimulation in test [4] turned out to be 38%.

The molecule `COC(=O)C1=C(C)NC(C)=C(C(=O)OC)C1c1ccccc1[N+](=O)[O-]` [NIFEDIPINE] displayed an IC50 in test [2] of 2.5 nM. This lies in the single-digit nanomolar range.

For the molecule `COc1ccc(CCNCCCOc2ccc(S(=O)(=O)c3c(C(C)C)oc4ccccc34)cc2)cc1OC`, the IC50 was found to be 17.1 nM in test [1] and 1.6 nM in test [2].

Turning to `CCCCN(CCCC)CCCOc1ccc(S(=O)(=O)c2ccoc2C(C)C)cc1`, the IC50 in test [1] was found to be 119 nM; in test [2] it was 186 nM.

In the case of `COc1cc(CCN(C)CCCOc2ccc(S(=O)(=O)c3c(C(C)C)oc4ccccc34)cc2)cc(OC)c1OC`, the IC50 in test [1] was 5.8 nM; in test [2], 0.59 nM.

Take `COc1cc(CCN(C)CCCOc2ccc(S(=O)(=O)c3c(C(C)C)c4ccccc4n3C)cc2)cc(OC)c1`: the IC50 in test [1] turned out to be 16.4 nM; in test [2], 0.093 nM.

For `COc1ccc(CCN(C)CCCOc2ccc(S(=O)(=O)c3c(C(C)C)[nH]c4ccccc34)cc2)cc1OC`, the IC50 in test [1] was 19.1 nM; in test [2], 10.9 nM.

The molecule `CC(C)c1nn2ccccc2c1S(=O)(=O)c1ccc(OCCCNC(C)(C)C)cc1` registered an IC50 in test [1] of 168 nM.

In test [1], `CCCCN(CCCC)CCCOc1ccc(S(=O)(=O)c2c(C(C)C)nn3ccccc23)cc1` yielded an IC50 of 31.1 nM.

In test [5], `COc1ccc([C@@H]2Sc3ccccc3N(CCN(C)C)C(=O)[C@@H]2OC(C)=O)cc1` [DILTIAZEM] gave an IC50 of 59 nM.

Turning to `COc1ccc(CN(C)CCCOc2ccc(S(=O)(=O)c3c(C(C)C)oc4ccccc34)cc2)cc1OC`, the IC50 stood at 14.3 nM in test [1] and 1.9 nM in test [2].

Take `COc1ccc(CCN(C)CCCOc2ccc(S(=O)(=O)c3c(C(C)C)cn4ccccc34)cc2)cc1OC` [FANTOFARONE]: the IC50 in test [2] stood at 0.61 nM.

As for `COc1ccc(CCN(C)CCCOc2ccc(S(=O)(=O)c3c(C(C)C)c4ccccc4n3C)cc2)cc1OC`, the IC50 in test [1] was 3.7 nM; in test [2], 0.072 nM.

Regarding `COc1ccc(CCN(C)CCCOc2ccc(S(=O)(=O)c3c(C(C)C)n(C)c4ccccc34)cc2)cc1OC`, the concentration for half-maximal inhibition (IC50) in test [1] was determined as 4.3 nM; in test [2], 1.1 nM.
